Test results published in ChEMBL document CHEMBL4024777, “Discovery of LY3104607: A Potent and Selective G Protein-Coupled Receptor 40 (GPR40) Agonist with Optimized Pharmacokinetic Properties to Support Once Daily Oral Treatment in Patients with Type 2 Diabetes Mellitus” (J Med Chem, 2018).
Converted amounts (≈) assume the structure as drawn.

Legend:
[1] = biological target: T1, Free fatty acid receptor 1 (Homo sapiens, UniProt O14842); test: Agonist activity at human GPR40 receptor expressed in HEK293 cells assessed as increase in intracellular calcium flux after 2.5 hrs measured over 3 mins by calcium 4 dye-based FLIPR assay relative to linoleic acid; type: functional, cell-based
Method in brief: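 Human GPR40 calcium flux was read on FLIPR. Percent stimulation is expressed against the response to 100 uM linoleic acid.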

[2] = Drug metabolism in rat hepatocytes assessed as glucuronidation; type: ADME, cell-based, Hepatocyte
[3] = biological target: T1, Free fatty acid receptor 1; test: Agonist activity at human GPR40 receptor expressed in HEK293 cells assessed as increase in intracellular calcium flux after 2.5 hrs measured over 3 mins by calcium 4 dye-based FLIPR assay; type: functional, cell-based
Method in brief: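 Calcium flux was read by FLIPR in cells carrying recombinant human GPR40. Percent stimulation is relative to the response to 100 µM linoleic acid. EC50 is reported with SEM and n.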

[4] = Drug metabolism in dog hepatocytes assessed as glucuronidation; type: ADME, cell-based, Canis lupus familiaris, Hepatocyte
[5] = Volume of distribution in type 2 diabetes patient; type: ADME; conditions: human, in vivo
[6] = Clearance in type 2 diabetes patient; type: ADME; conditions: human, in vivo
[7] = Drug metabolism in mouse hepatocytes assessed as desmethylation; type: ADME, cell-based, Hepatocyte
[8] = Dissociation constant, pKa of the compound; type: physicochemical
[9] = Intrinsic clearance in human hepatocytes; type: ADME, cell-based, Hepatocyte
[10] = Drug metabolism in mouse hepatocytes assessed as glucuronidation; type: ADME, cell-based, Hepatocyte
[11] = Intrinsic clearance in human microsomes; type: ADME, Microsome
Rattus norvegicus = test: Antidiabetic activity in po dosed Zucker fa/fa rat assessed as reduction in blood glucose AUC administered daily for 21 days followed by OGTT at 1 hr after compound dosing and measured 60 mins post glucose challenge by oral glucose tolerance test; type: functional
[12] = Metabolic stability in rat microsomes assessed as compound metabolized after 30 mins; type: ADME, Microsome; conditions: read-out: Drug metabolism
Method in brief: (§1)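 Compound incubated 30 min with liver microsomes from mouse, rat, dog or human. Percent of compound metabolized recorded, as mean (SEM, n).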

[13] = Aqueous solubility of the compound at pH 7.4; type: physicochemical
Method in brief: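 Solubility was measured by DMSO/aqueous precipitation at pH 7.4 and reported as the last soluble concentration.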

[14] = Drug metabolism in rat hepatocytes assessed as desmethylation; type: ADME, cell-based, Hepatocyte
[15] = biological target: T1, Free fatty acid receptor 1; test: Competitive displacement of [3H]-TAK-875 from full length human recombinant GPR40 expressed in HEK293 cell membranes after 2 hrs by scintillation counting
Method in brief: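 Binding was measured as competitive inhibition of [3H]-TAK875 (fasiglifam) binding to membranes from cells overexpressing recombinant human GPR40. Ki is reported with SEM and n.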

[16] = Drug metabolism in dog hepatocytes assessed as desmethylation; type: ADME, cell-based, Canis lupus familiaris, Hepatocyte
[17] = Metabolic stability in dog microsomes assessed as compound metabolized after 30 mins; type: ADME, Canis lupus familiaris, Microsome; conditions: read-out: Drug metabolism; method in brief: as §1
[18] = Drug metabolism in dog hepatocytes assessed as N-dealkylation; type: ADME, cell-based, Canis lupus familiaris, Hepatocyte
[19] = Drug metabolism in mouse hepatocytes assessed as N-dealkylation; type: ADME, cell-based, Hepatocyte
[20] = Lipophilicity, log P of the compound; type: physicochemical; conditions: octanol/water
[21] = Drug metabolism in mouse hepatocytes assessed as oxidation; type: ADME, cell-based, Hepatocyte
[22] = Metabolic stability in mouse microsomes assessed as compound metabolized after 30 mins; type: ADME, Microsome; conditions: read-out: Drug metabolism; method in brief: as §1
[23] = Drug metabolism in rat hepatocytes assessed as oxidation; type: ADME, cell-based, Hepatocyte
[24] = Drug metabolism in rat hepatocytes assessed as N-dealkylation; type: ADME, cell-based, Hepatocyte
[25] = Metabolic stability in human microsomes assessed as compound metabolized after 30 mins; type: ADME, Microsome; conditions: read-out: Drug metabolism; method in brief: as §1
[26] = Drug metabolism in dog hepatocytes assessed as oxidation; type: ADME, cell-based, Canis lupus familiaris, Hepatocyte

T1 sequence (O14842 whole entry): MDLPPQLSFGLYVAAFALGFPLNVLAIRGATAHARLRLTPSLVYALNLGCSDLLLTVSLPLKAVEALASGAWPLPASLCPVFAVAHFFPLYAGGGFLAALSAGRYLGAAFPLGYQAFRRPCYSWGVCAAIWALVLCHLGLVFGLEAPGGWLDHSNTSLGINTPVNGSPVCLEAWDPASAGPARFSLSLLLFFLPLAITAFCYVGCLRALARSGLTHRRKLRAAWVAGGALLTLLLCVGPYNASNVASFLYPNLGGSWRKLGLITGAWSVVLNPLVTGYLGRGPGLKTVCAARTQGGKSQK

| Compound | %max [1] [%] | Drug metabolism [2] | EC50 [3] [nM] | Drug metabolism [4] | Vd [5] [L] | clearance [6] [mL/min] | pKa [8] | K [9] [h⁻¹] | Drug metabolism [10] | K [11] [h⁻¹] | ED90 (Rattus norvegicus) [mg/kg] | metabolised at 0.5 h [12] [%] | solubility [13] [µM] | Ki [15] [nM] | metabolised at 0.5 h [17] [%] | also measured |
| --- | --- | --- | --- | --- | --- | --- | --- | --- | --- | --- | --- | --- | --- | --- | --- | --- |
| CC#C[C@@H](CC(=O)O)c1ccc(OCc2ccc(CN3CCCc4cccc(OC)c43)s2)cc1 | 51 | Metabolite_Detected | 3 | Metabolite_Detected | 244 to 358 | 183 to 233 | 3.4 to 6 | 0.17 | Metabolite_Detected | 0.0048 | 3.3 | 62 | > 100 | 27 | 18 | Drug metabolism [7]: Metabolite_Detected; Drug metabolism [14]: Metabolite_Detected; Drug metabolism [16]: Metabolite_Detected |
| CC#C[C@@H](CC(=O)O)c1ccc(OCc2ccc(N3CCC4(CCc5ccccc54)CC3)s2)cc1 | 50 | Metabolite_Detected | 8 | Metabolite_Detected | 443 to 885 | 517 to 717 | 3.4 to 7.9 | 0.23 | Metabolite_Detected | 0.109 | 14.2 | 98 | 70 to 89 (≈ 34 to 43.2 µg/mL) | 8.2 | 93 | Drug metabolism [18]: Metabolite_Detected; Drug metabolism [19]: Metabolite_Detected; logP [20]: 5; Drug metabolism [21]: Metabolite_Detected; metabolised at 0.5 h [22]: 98%; Drug metabolism [23]: Metabolite_Detected; Drug metabolism [24]: Metabolite_Detected; metabolised at 0.5 h [25]: 44%; Drug metabolism [26]: Metabolite_Detected |
